Test results: ChEMBL document CHEMBL4422612, “Small Molecule Inhibitor that Stabilizes the Autoinhibited Conformation of the Oncogenic Tyrosine Phosphatase SHP2” (J Med Chem, 2019)

What was measured:
NCI-H661 [1] = assay: Induction of apoptosis in human NCI-H661 cells assessed as late apoptotic cells at 10 uM after 24 hrs by Annexin V/FITC-staining based FACS analysis (reference value: 3.5%); format: functional
NCI-H661 [2] = assay: Induction of apoptosis in human NCI-H661 cells assessed as late apoptotic cells at 20 uM after 24 hrs by Annexin V/FITC-staining based FACS analysis (reference value: 3.5%); format: functional
[3] = target: Tyrosine-protein phosphatase non-receptor type 6 (Homo sapiens, UniProt P29350); assay: Inhibition of wild type recombinant human SHP1 using H-Glu-Phe-pTyr-Ala-Glu-Val-Gly-Arg-Ser-Pro-Pro-Asp-Pro-Ala-Lys as substrate preincubated for 30 mins followed by substrate addition and measured after 30 mins by Malachite Green-reagent based assay
Method in brief: (§1)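 Full-length SHP2 or SHP1 (0.1 µg) preincubated with compound 30 min at room temperature in 25 mM Tris-HCl pH 7.4, 50 mM NaCl, 5 mM DTT, 2.5 mM EDTA. Phospho-peptide substrate added to 50 µM final; 30 min at 30 °C. Released phosphate read by Malachite Green at OD620. IC50 from six concentrations; three experiments.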

NCI-H661 [4] = assay: Induction of apoptosis in human NCI-H661 cells assessed as necrotic cells at 10 uM after 24 hrs by Annexin V/FITC-staining based FACS analysis (reference value: 4.6%); format: functional
NCI-H661 [5] = assay: Induction of apoptosis in human NCI-H661 cells assessed as viable cells at 20 uM after 24 hrs by Annexin V/FITC-staining based FACS analysis (reference value: 86.9%); format: functional; settings: NCI-H661, 24 h, read-out: Activity
NCI-H661 [6] = assay: Induction of apoptosis in human NCI-H661 cells assessed as early apoptotic cells at 20 uM after 24 hrs by Annexin V/FITC-staining based FACS analysis (reference value: 5%); format: functional
NCI-H661 [7] = assay: Induction of apoptosis in human NCI-H661 cells assessed as early apoptotic cells at 10 uM after 24 hrs by Annexin V/FITC-staining based FACS analysis (reference value: 5%); format: functional
[8] = target: T1, Tyrosine-protein phosphatase non-receptor type 11 (Homo sapiens, UniProt Q06124); assay: Inhibition of wild type recombinant human SHP2 using H-Glu-Phe-pTyr-Ala-Glu-Val-Gly-Arg-Ser-Pro-Pro-Asp-Pro-Ala-Lys as substrate preincubated for 30 mins followed by substrate addition and measured after 30 mins by Malachite Green-reagent based assay; method in brief: as §1
T1 sequence (Q06124 whole entry): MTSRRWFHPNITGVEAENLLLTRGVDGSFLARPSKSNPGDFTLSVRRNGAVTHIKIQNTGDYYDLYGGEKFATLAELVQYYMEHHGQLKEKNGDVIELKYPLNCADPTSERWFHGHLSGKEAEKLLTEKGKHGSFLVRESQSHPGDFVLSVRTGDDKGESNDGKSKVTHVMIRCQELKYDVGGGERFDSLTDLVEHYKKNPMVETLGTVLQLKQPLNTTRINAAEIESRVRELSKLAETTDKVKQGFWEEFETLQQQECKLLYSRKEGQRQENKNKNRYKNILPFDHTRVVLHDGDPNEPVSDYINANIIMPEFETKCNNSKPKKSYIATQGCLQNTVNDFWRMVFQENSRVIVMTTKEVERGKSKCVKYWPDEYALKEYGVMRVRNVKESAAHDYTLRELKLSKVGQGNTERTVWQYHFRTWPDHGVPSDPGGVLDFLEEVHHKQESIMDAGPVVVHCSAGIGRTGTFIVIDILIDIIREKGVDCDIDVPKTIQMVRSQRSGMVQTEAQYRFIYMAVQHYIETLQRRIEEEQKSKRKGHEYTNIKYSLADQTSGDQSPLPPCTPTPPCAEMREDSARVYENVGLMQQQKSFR

NCI-H661 [9] = assay: Induction of apoptosis in human NCI-H661 cells assessed as necrotic cells at 20 uM after 24 hrs by Annexin V/FITC-staining based FACS analysis (reference value: 4.6%); format: functional
[10] = target: Tyrosine-protein phosphatase non-receptor type 11 (Homo sapiens, UniProt Q06124, E76K); assay: Inhibition of recombinant full length human GST-tagged SHP2 E76K mutant using phospho-peptide as substrate pre-incubated for 30 mins before substrate addition and measured after 30 mins
[11] = target: T1, Tyrosine-protein phosphatase non-receptor type 11; assay: Binding affinity to full length wild type His-tagged SHP2 (unknown origin) by MST assay
Method in brief: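 His-tagged SHP2 (200 nM) in 50 mM Tris-HCl pH 8.0, 10 mM NaCl, 0.005% Tween 20, labelled with red-tris-NTA dye. Mixed 1:1 with a 15-step 2-fold dilution series from 600 µM made in PBS/0.005% Tween 20. MST run at 50% power with red filter; one-site fit gives Kd. Mean ± SD of three experiments.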

NCI-H661 [12] = assay: Induction of apoptosis in human NCI-H661 cells assessed as viable cells at 10 uM after 24 hrs by Annexin V/FITC-staining based FACS analysis (reference value: 86.9%); format: functional; settings: NCI-H661, 24 h, read-out: Activity
MEF = assay: Growth inhibition of PTPN11-depleted MEF at 6 uM after 24 to 72 hrs by cell proliferation-based assay; settings: mouse
Method in brief: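 Ptpn11 fl/fl and Ptpn11 +/+ MEFs, both Ade-Cre+, infected with adeno-Cre, then given 6 µM compound or DMSO. Growth measured at 24, 48 and 72 h by One Solution proliferation assay. SHP2 loss confirmed by immunoblot. Triplicates from one of three experiments.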

[13] = target: T1, Tyrosine-protein phosphatase non-receptor type 11; assay: Inhibition of recombinant full length human GST-tagged SHP2 PTP domain using phospho-peptide as substrate pre-incubated for 30 mins before substrate addition and measured after 30 mins

Sequence of Tyrosine-protein phosphatase non-receptor type 11 (Homo sapiens, UniProt Q06124, E76K) (Q06124 as listed by the source E76K): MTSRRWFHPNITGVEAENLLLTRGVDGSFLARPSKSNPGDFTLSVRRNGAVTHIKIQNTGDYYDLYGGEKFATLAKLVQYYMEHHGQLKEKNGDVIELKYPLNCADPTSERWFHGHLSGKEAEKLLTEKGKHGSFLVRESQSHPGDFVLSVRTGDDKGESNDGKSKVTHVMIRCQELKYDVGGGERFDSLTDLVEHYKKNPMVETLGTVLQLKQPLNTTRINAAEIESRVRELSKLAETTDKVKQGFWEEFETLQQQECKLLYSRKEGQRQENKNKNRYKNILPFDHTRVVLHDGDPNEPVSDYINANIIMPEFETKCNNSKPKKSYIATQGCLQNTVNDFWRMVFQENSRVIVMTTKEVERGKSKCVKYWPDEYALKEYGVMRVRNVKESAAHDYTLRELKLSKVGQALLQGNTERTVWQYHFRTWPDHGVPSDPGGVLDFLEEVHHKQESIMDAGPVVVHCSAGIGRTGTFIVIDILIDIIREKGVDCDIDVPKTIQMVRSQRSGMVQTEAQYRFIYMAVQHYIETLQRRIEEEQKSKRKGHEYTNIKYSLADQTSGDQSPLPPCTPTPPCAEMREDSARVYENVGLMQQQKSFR
Sequence of Tyrosine-protein phosphatase non-receptor type 6 (P29350 whole entry): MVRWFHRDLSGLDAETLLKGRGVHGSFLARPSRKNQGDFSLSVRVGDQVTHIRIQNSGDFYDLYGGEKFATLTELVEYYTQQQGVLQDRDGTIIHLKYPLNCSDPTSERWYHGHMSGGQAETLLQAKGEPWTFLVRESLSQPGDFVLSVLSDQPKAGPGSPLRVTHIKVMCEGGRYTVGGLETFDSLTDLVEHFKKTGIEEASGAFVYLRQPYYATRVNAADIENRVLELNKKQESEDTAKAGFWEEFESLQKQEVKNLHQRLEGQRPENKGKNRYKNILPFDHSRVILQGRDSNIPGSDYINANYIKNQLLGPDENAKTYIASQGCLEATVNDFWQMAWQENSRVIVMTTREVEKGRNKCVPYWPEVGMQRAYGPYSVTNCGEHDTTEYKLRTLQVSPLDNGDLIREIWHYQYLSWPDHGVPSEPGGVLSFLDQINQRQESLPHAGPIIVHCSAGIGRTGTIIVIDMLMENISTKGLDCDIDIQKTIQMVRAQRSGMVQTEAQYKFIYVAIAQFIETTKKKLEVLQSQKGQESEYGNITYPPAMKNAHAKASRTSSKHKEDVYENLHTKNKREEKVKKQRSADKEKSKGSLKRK

`CCOc1cc(O)c(C(=O)/C=C/c2ccc(Cl)cc2Cl)cc1CN1CCC=C(n2c(=O)[nH]c3ccccc32)C1` was tested, and the Activity (NCI-H661 [1]) was 7.3%, the Activity (NCI-H661 [2]) was 21% and the IC50 [3] was 72.7 µM. For the same compound, the Activity (NCI-H661 [4]) was 6.2%, the viability at 20 µM (NCI-H661 [5]) was 57.6% and the Activity (NCI-H661 [6]) was 12.6%. The Activity (NCI-H661 [7]) was 9.7%, the IC50 [8] was 9.8 µM and the Activity (NCI-H661 [9]) was 8.9%. The IC50 [10] was 7.67 µM, the Kd [11] was 69 µM and the viability at 10 µM (NCI-H661 [12]) was 76.8%. The Activity (MEF) was “Non-Toxic” and the IC50 [13] was 20.9 µM.
